Screens deposited in PubChem BioAssay by several laboratories.
This is a sample that favours compounds with a hit; in the whole collection about 1.8% have one here.
proCasp7 act = procaspase-7 activators, primary screen, counter-screen for procaspase-3 activator project, biochemical, absorbance, HTS, human. Caspase-7 (Homo sapiens), P55210. actives 0.093% (n = 330,000). activation, % at 8.5 µM. recombinant procaspase-7, Ac-DEVD-pNA absorbance 405 nm; D23A/D198A/D206A triple mutant, cannot self-cleave; scale: DMSO 0, 5 µM enzyme 100;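 active means percent activation above the screen-wide mean plus 3 SD, cut at about 25% in these data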
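Detection: p-Nitroaniline absorbance at 405 nm, read at 0 and 120 min; system: Uncleavable procaspase-7 mutant enzyme; evaluation: % activation from two-timepoint absorbance difference, scaled to controls; times: 1 h enzyme–compound preincubation and 2 h substrate reaction, both 25 °C; buffer or medium: Zinc-free HEPES pH 7.4 with 300 mM NaCl, 0.01% Triton X-100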
EBNA-1 inh = EBNA-1 DNA-binding inhibitors, primary screen, biochemical, fluorescence polarization; inhibition, % at 14.8 µM; actives 0.34% (n = 300,000); AID 1950, 2009; in the data active means inhibition above about 28%
procasp3 activ = activators of human procaspase-3 D3A mutant, primary screen, biochemical, absorbance, PC-3 D3A mutant, single concentration; actives 0.11% (n = 330,000); Caspase-3 (Homo sapiens), P42574; recombinant procaspase-3 D3A, Ac-DEVD-pNA absorbance 405 nm; activation, % at 8.5 µM; AID 463141, 2010;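 active means activation above the mean of all tested compounds plus 3 SD, cut at about 21% in these data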;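 further: 0% = DMSO alone and 100% = DMSO wells spiked with extra 5 µM PC-3 D3A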
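Assay system – Procaspase-3 D3A mutant, all three cleavage aspartates alanine · Controls – DMSO-only low control, 5 µM PC-3 D3A high control · Schedule – 1 h compound preincubation, 2 h substrate hydrolysis at 25 °C · Signal – 405 nm absorbance of p-nitroaniline, reads at 0 and 120 min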
GSTO1 inh = inhibitors of recombinant GSTO1, primary screen, counter-screen for RBBP9 inhibitor project, biochemical, fluorescence polarization | inhibition, % at 5.96 µM | AID 1974, 2009 | actives 1.1% (n = 300,000) | activity-based probe fluorescence polarization;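 active means inhibition above the campaign mean inhibition plus 3 SD, cut at about 35% in these data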;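 further: 0% = GSTO1-1 with DMSO and 100% = wells lacking GSTO1-1 enzyme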
ZTA counter = ZTA (EBV) inhibition in EBNA-1 counter-screen; P03206; ZTA-DNA binding, fluorescence polarization; inhibition, % at 11 µM; actives 0.15% (n = 320,000); AID 2234; in the data active means inhibition above about 33%
Apaf-1 inh = inhibitors of human Apaf-1 apoptosome, primary screen, biochemical, DEVD-Rh110 fluorescence, uHTS | inhibition, % at 20 µM | reconstituted apoptosome caspase-3 activity | actives 0.71% (n = 330,000) | AID 489030, 2010 | Apoptotic protease-activating factor 1 (Homo sapiens), O14727; active means inhibition of at least 40% at 20 µM;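 further: plate controls were DMSO wells for no effect and DEVD-CHO caspase inhibitor wells for full effect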
Target sequence (O14727 whole entry, looked up): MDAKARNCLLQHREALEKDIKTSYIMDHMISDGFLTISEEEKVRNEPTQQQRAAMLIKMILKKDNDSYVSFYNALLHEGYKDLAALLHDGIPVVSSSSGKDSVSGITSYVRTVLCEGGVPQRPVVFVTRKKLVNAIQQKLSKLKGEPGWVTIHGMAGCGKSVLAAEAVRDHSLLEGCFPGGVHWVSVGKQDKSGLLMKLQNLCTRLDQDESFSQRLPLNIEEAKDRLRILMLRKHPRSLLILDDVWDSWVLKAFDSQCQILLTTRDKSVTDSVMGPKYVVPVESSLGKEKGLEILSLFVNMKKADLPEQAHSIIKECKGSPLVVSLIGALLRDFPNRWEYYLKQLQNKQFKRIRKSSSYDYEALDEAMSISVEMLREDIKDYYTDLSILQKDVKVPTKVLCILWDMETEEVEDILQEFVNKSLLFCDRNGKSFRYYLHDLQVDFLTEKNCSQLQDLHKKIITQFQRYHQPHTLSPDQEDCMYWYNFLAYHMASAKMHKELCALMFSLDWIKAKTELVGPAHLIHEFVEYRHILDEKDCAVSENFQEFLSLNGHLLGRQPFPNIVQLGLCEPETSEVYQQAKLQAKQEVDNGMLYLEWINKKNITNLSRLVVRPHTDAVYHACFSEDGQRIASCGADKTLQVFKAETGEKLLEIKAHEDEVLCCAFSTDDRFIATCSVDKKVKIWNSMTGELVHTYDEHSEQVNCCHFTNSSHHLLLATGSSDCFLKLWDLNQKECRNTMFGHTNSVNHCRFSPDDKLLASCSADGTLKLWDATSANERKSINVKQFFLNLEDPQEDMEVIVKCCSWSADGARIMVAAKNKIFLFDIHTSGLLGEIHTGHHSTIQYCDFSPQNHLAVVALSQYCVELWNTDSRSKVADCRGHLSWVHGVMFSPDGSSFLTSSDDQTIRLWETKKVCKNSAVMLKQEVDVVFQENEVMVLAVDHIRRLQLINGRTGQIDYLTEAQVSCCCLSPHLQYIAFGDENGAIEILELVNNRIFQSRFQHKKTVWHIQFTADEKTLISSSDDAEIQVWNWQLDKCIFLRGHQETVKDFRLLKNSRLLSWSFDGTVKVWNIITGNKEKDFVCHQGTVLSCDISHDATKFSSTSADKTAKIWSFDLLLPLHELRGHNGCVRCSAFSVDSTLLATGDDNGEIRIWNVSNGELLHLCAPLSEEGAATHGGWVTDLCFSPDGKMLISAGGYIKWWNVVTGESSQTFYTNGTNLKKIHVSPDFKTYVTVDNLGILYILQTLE
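Material: biochemical Apaf-1 apoptosome reconstitution. Medium: Hepes buffer, pH 7.5. Also added: cytochrome c activation, bis-DEVD rhodamine 110 substrate. Timing: 30 min compound preincubation, 50 min activation, room temperature. Measured by: rhodamine 110 fluorescence at Ex 480/Em 540 nm.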
Apaf-1 inh conf2 = Apaf-1 inhibitors, single-dose retest, confirmation, biochemical, fluorescence, DEVD-Rh110, 20 µM; shares compounds with Apaf-1 inh; reconstituted apoptosome, caspase-3 DEVD-Rh110 fluorescence; inhibition, % at 20 µM; actives 25% (n = 1,800);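 active means mean inhibition of at least 40% at 20 µM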;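 further: plate controls were DMSO wells for no effect and DEVD-CHO caspase inhibitor control wells for full effect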
Rh110 quench = Rh110 fluorescence interference by putative Apaf-1 inhibitors, confirmation, artefact control for Apaf-1 inhibitor project, biochemical, 20 µM. shares compounds with Apaf-1 inh. quenched caspase reaction. activation (fluorescence interference), % at 20 µM. 1,800 tested, under 10 active;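 active means signal rise of 40% or more at 20 µM, treated as a fluorescence artifact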
Fluor interf inh = fluorescence interference of Apaf-1 inhibitor hits, dose response, artefact control for Apaf-1 inhibitor project | IC50, µM | 460 tested, under 10 active | fluorescence interference counterscreen, Apaf-1 assay format | shares compounds with Apaf-1 inh; call rule not given here
* marks the source's active call; other numbers are inactive results; / = no result shown.

SMILES | proCasp7 act | EBNA-1 inh | procasp3 activ | GSTO1 inh | ZTA counter | Apaf-1 inh | Apaf-1 inh conf2 | Rh110 quench | others
CCCCN(C(=O)c1cccc(N2C(=O)c3ccccc3C2=O)c1)c1c(N)n(CC(C)C)c(=O)[nH]c1=O | -6.6 | / | -6.4 | / | -4.5 | 4.7 | / | /
COc1ccccc1NS(=O)(=O)c1ccc(C(=O)NCCCN2CCOCC2)cc1 | / | / | / | / | / | 10.9 | / | /
O=C1COc2ccc(S(=O)(=O)CCC(=O)NC3CCCCC3)cc2N1 | -0.5 | -8.4 | 4.7 | 4.8 | 7.5 | -4.2 | / | /
C#CCOCCOCCOCCNc1nc(N2CCN(C(=O)[C@H](CCCCN)n3cc(CN)nn3)CC2)nc(N2CCN(C(=O)[C@H](CCCCN)n3cc(CN)nn3)CC2)n1 | 5.7 | / | 1.4 | / | / | 44.1* | -5.0 | 0.3
Cc1ccc(NC(=O)CSc2nc(=O)n(CCCN3CCOCC3)c3c2CCCC3)c(C)c1 | 3.8 | -4.7 | 2.5 | -3.9 | -14.9 | 4.4 | / | /
CC(=O)Nc1ccc(NC(=O)C2CC(=O)N(Cc3ccco3)C2)cc1 (configuration not stated) | / | / | / | / | / | -1.2 | / | /
Clc1ccccc1OCc1nn2c(-c3ccncc3)nnc2s1 | 0.0 | -2.2 | -7.8 | -9.0 | -11.5 | 40.6* | 50.1* | 7.1 | Fluor interf inh=>100
O=C(NC(=S)Nc1ccc(CN2CCCCC2)cc1)c1cccc(OCc2ccccc2)c1 | -3.3 | 5.6 | 3.7 | -6.8 | -2.6 | 42.6* | 17.1 | 17.3
COc1ccc(/C=N/NC(=O)c2nn(-c3ccc(Cl)cc3)c(=O)c3c(N)scc23)cc1 | 2.0 | -9.1 | -8.4 | 24.1 | -10.5 | 53.8* | 25.7 | 3.5
CCCCC1=CC2=CC(=O)C(C)(OC(=O)CC)C(=O)C2=CN1CC(C)C (configuration not stated) | -1.8 | -9.0 | 7.9 | 31.1 | -30.0 | 14.7 | / | /
NC[C@@H]1O[C@H](C23CC4CC(CC(C4)C2)C3)Cc2c1ccc(O)c2O | -7.9 | -11.2 | -5.9 | 2.3 | -2.4 | 42.4* | 3.1 | 6.5
CCCCc1ccc(-c2csc(/C(C#N)=C\c3ccc(C)o3)n2)cc1 | -14.1 | 3.2 | -4.0 | -4.0 | -1.2 | 2.4 | / | /
Cn1c(NC(=O)c2ccc(Cl)s2)cc(=O)n(C)c1=O | 2.5 | 3.6 | 6.3 | -0.1 | 6.8 | 66.2* | 10.5 | -2.9
CCC[C@@H](CN1CCC[C@H]1CN1C(N)=NC[C@@H]1Cc1ccccc1)N1C[C@@H]([C@H](C)CC)N(CCc2ccc(Cl)c(Cl)c2)C1=N | -4.1 | / | -6.2 | / | / | 67.4* | 8.5 | 2.1
COCc1cc(C)n(CC(=O)Nc2ccc(N3CCOCC3)cc2)c(=O)c1C#N | 5.4 | 3.4 | 1.2 | -0.5 | -6.8 | 11.8 | / | /
CCN(Cc1ccccc1)C(=O)COC(=O)[C@@H]1CCCN1C(=O)c1cccs1 | 4.8 | / | 10.4 | / | / | 14.5 | / | /
COc1ccc2ccccc2c1C(O)c1nccn1C (configuration not stated) | 3.8 | 1.8 | 5.9 | 35.7* | -4.1 | 40.7* | 10.4 | -2.2
Cc1ccc(S(=O)(=O)Nc2ccc(O)c3ncccc23)cc1 | -12.2 | 5.8 | -4.7 | 9.9 | 2.4 | -2.6 | / | /
CCCN(CC(=O)Nc1ccccc1C)C(=O)CCCOc1ccc(Br)cc1 | 1.9 | / | -0.2 | / | -3.0 | 52.9* | 42.6* | 9.4 | Fluor interf inh=>100
O=S(=O)(/N=C/N1CCOCC1)c1ccc(Cl)cc1 | 16.7 | 6.6 | -1.0 | 5.7 | -5.2 | 42.5* | 10.7 | -2.9
CCOC(=O)C1CCCN(C(=O)CSc2nnnn2C)C1 (configuration not stated) | 6.4 | / | -3.5 | / | / | 1.4 | / | /
COC(=O)c1ccc2c(=O)n(CCCCCC(=O)N3CCN(c4ccccc4)CC3)c(=O)[nH]c2c1 | 1.4 | -7.9 | 0.4 | -2.4 | 17.5 | 47.3* | 12.3 | 3.9
Nc1nn(S(=O)(=O)c2cccc3nsnc23)cc1-c1ccc(Br)cc1 | 5.3 | -0.5 | -1.7 | 2.4 | -5.8 | 5.1 | / | /
COc1ccc(-c2nnc3ccc(SCC(=O)NCc4ccco4)nn23)cc1OC | -7.3 | -12.9 | -1.2 | -3.9 | -15.4 | -3.1 | / | /
CCc1noc(C)c1C(=O)N1CCN(S(=O)(=O)c2c(C)cc(C)cc2C)CC1 | -0.6 | / | -0.7 | / | -9.8 | 57.3* | 39.2 | 5.2
SMILES | proCasp7 act | EBNA-1 inh | procasp3 activ | GSTO1 inh | ZTA counter | Apaf-1 inh | Apaf-1 inh conf2 | Rh110 quench | others
O=C1C(NS(=O)(=O)c2cccs2)=C(N2CCN(c3ccccc3)CC2)C(=O)c2ccccc21 | 8.8 | 12.3 | 1.9 | 12.9 | -2.1 | 41.2* | 25.2 | 5.2
COc1ccc2c(c1)c(/C=N/Nc1nc3ccccc3[nH]1)c(C)n2C | -2.7 | -7.1 | -1.1 | -5.1 | -3.3 | 43.5* | 20.2 | 15.2
CCc1nnc(NC(=O)c2ccc(COc3cccc(C)c3)o2)s1 | 9.0 | -3.8 | 8.7 | -4.1 | 10.9 | 6.8 | / | /
CN(C)CCNC(=O)c1ccc(COc2ccc(Cl)cc2Cl)cc1 | 4.1 | -7.4 | -2.6 | -10.0 | -28.8 | 45.7* | 5.3 | 2.9
CCCCN1C(=N)N([C@@H](CCC)CN2CCC[C@H]2CN2C(N)=NC[C@@H]2Cc2ccccc2)C[C@H]1Cc1ccccc1 | 9.2 | / | -2.2 | / | / | 33.8 | / | /
CCC[C@@H](CN1CCC[C@H]1CN1C(N)=NC[C@H]1CC(C)C)N1C[C@@H](Cc2ccccc2)N(CCc2ccc(Cl)c(Cl)c2)C1=N | 10.6 | / | 10.3 | / | / | 68.3* | 24.8 | 8.6
COc1ccc(-c2nnn(CC(=O)N(Cc3cccs3)C(C)C(=O)NCCC(C)C)n2)cc1OC (configuration not stated) | 3.3 | -20.2 | -7.6 | 4.0 | -11.0 | 19.8 | / | /
CCC1Nc2ncnc(N3CCN(c4ccccc4)CC3)c2N(Cc2ccccc2)C1=O (configuration not stated) | 8.0 | / | 5.1 | / | / | 60.3* | 29.3 | 13.8
